# In ChEMBL document CHEMBL1141526, “3-Amino-1,5-benzodiazepinones: potent, state-dependent sodium channel blockers with anti-epileptic activity” (Bioorg Med Chem Lett, 2008):
# Active and inactive are the calls of the source. The rule behind the calls is not given here.
# Columns and labels:
# [1] = system: hERG (Potassium voltage-gated channel subfamily H member 2, Homo sapiens); assay: Displacement of [35S]MK-0499 from human hERG potassium channel at 10 uM
# [2] = molecular target: T1, Sodium channel protein type 9 subunit alpha (Homo sapiens, UniProt Q15858); assay: Inhibition of human Nav1.7 sodium channel expressed in HEK293 cells by FRET assay; format: cell-based
# Summary of the method: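 HEK-293 cells stably expressing hNav1.7 were used in a functional membrane-potential assay. Channel block was read as FRET between two membrane-associated dyes; the value is reported as IC50.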
# Target sequence in this assay (Q15858 whole entry): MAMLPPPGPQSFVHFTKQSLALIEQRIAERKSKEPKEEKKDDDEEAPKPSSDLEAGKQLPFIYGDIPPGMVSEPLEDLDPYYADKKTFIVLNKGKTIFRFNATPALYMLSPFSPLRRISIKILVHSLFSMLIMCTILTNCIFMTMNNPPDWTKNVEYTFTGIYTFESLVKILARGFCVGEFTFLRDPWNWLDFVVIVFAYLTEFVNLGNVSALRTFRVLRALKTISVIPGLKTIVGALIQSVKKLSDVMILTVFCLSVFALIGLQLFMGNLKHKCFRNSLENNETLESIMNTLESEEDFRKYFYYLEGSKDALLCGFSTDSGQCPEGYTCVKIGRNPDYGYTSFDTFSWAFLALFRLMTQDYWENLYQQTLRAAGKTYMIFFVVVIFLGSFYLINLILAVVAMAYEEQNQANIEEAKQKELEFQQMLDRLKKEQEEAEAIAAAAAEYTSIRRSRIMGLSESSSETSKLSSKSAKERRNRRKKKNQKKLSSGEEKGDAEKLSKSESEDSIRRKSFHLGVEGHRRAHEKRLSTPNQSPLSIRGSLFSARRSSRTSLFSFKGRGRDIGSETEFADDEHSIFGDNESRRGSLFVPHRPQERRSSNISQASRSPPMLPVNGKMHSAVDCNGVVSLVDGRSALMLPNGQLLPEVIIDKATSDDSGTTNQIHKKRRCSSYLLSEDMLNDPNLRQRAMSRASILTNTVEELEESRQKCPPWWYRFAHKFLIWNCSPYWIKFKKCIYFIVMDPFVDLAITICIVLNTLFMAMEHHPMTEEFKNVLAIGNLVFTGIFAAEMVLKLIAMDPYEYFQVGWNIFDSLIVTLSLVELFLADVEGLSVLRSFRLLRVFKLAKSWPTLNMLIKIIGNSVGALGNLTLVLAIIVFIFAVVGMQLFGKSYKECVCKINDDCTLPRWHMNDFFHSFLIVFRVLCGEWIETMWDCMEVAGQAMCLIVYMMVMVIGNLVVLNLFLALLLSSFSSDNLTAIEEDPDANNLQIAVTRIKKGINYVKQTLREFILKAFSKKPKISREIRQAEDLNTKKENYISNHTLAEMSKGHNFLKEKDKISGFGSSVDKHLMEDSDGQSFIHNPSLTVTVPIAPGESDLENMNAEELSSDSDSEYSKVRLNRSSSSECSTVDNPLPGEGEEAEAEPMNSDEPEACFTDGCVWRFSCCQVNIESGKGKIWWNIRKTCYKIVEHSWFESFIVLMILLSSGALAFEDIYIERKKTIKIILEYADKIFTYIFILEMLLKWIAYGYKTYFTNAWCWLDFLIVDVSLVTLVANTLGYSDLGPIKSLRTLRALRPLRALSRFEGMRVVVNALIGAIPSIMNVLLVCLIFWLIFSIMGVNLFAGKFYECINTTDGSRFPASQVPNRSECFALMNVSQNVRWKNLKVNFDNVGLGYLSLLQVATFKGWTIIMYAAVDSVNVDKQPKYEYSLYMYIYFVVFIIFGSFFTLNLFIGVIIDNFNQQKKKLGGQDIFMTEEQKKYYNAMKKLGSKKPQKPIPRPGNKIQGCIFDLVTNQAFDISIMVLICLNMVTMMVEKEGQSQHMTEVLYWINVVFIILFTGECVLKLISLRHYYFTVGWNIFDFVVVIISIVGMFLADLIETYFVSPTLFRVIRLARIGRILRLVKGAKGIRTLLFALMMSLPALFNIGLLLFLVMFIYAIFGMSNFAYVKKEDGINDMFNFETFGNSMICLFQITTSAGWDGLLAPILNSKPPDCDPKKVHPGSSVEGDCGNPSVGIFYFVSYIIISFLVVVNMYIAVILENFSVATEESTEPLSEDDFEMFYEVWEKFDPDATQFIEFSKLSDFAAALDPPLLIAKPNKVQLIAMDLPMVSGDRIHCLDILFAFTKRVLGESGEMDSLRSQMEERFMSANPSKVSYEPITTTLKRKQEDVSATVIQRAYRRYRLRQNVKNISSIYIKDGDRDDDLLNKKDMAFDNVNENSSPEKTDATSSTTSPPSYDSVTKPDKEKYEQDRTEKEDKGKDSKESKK
# [3] = system: hERG (Potassium voltage-gated channel subfamily H member 2, Homo sapiens); assay: Displacement of [35S]MK-0499 from human hERG potassium channel at 1 uM
# Mus musculus = assay: Anticonvulsant activity in C57BL6J mouse assessed as prevention of shock-induced tonic-clonic seizures at 3 mg/kg, po after 30 mins; format: functional; conditions: for ED50: 0.5 h
# Summary of the method: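 Male C57BL6J mice, 14 weeks old. Dosed 3 mg/kg by gavage in 5% EtOH + 10% Tween 80 + 85% water, sonicated, 2 mL/kg. Maximal electroshock via auricular electrodes 30 min post-dose: 100 Hz, 0.7 ms pulse width, 0.5 s duration, 18 mA. Read-out was protection from tonic–clonic seizures; n = 10.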
# [4] = Half life in Sprague-Dawley rat at 1.0 mg/kg, iv; format: ADME, organism-based; design: dose 1 mg/kg, route intravenous; conditions: in vivo
# Summary of the method: (§1)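 Fasted male Sprague–Dawley rats (n = 3 per route) received 1.0 mg/kg iv through a femoral vein cannula or 3.0 mg/kg po by gavage. Compound was formulated at 1.5 mg/mL in PEG300/water or DMSO/PEG300/water. Serial blood sampled at 5 min (iv only), 15 and 30 min, and 1, 2, 4, 6, 8 h. Plasma was acetonitrile-precipitated and measured by LC–MS/MS.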
# [5] = Clearance in Sprague-Dawley rat at 1.0 mg/kg, iv; format: ADME, organism-based; design: dose 1 mg/kg, route intravenous; conditions: in vivo
# Summary of the method: as §1
# [6] = Cmax in Sprague-Dawley rat at 3.0 mg/kg, po; conditions: in vivo
# [7] = Oral bioavailability in Sprague-Dawley rat at 3.0 mg/kg; format: ADME, organism-based; conditions: in vivo
# Summary of the method: as §1
# [8] = molecular target: T1, Sodium channel protein type 9 subunit alpha; conditions: HEK293, 1 uM
# Target sequence in this assay (Q15858 whole entry, looked up): as the sequence (Q15858 whole entry) above
# [9] = molecular target: T1, Sodium channel protein type 9 subunit alpha; conditions: HEK293
# Target sequence in this assay (Q15858 whole entry, looked up): as the sequence (Q15858 whole entry) above
# [10] = molecular target: T1, Sodium channel protein type 9 subunit alpha; assay: Inhibition of human Nav1.7 sodium channel expressed in HEK293 cells at a membrane potential of -70 mV by whole cell voltage clamp technique; format: cell-based
# Summary of the method: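 Whole-cell voltage clamp on HEK-293 cells stably expressing hNav1.7. Peak current evoked by 20 ms depolarizations from −70 mV. Bath: 40 mM NaCl, 120 mM NMDG–Cl, 1 mM KCl, 2.7 mM CaCl2, 0.5 mM MgCl2, 10 mM NMDG–Hepes, pH 7.4. Pipette: Cs–methanesulfonate/CsCl/CsF/BAPTA-based, pH 7.4. Junction potentials (<4 mV) were not corrected.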
# Target sequence in this assay (Q15858 whole entry): as above
SMILES,IC50 [2] [nM],inhibition [1] [%],inhibition [3] [%],further results
CC(C)N1C(=O)[C@H](NC(=O)[C@@H](Cc2ccccc2)NC(=O)OC(C)(C)C)CN(CC2CC2)c2ccccc21,52,42,–,–
Nc1nnc(-c2cccc(Cl)c2Cl)c(N)n1 [LAMOTRIGINE],–,–,–,ED50 (Mus musculus): 2.2 mg/kg
CC(C)(C)OC(=O)N[C@H](Cc1ccccc1C(F)(F)F)C(=O)N[C@@H]1CN(CC2CC2)c2ccccc2N(CC(F)(F)F)C1=O,131,11,–,half-life [4]: 2.4 h; clearance [5]: 51 mL/min/kg; Cmax [6]: 60 nM; bioavailability [7]: 10%
CC(C)(C)OC(=O)N[C@H](Cc1cc(C(F)(F)F)ccc1C(F)(F)F)C(=O)N[C@@H]1CN(CC2CC2)c2ccccc2N(CC(F)(F)F)C1=O,120,6,–,–
CC(C)N1C(=O)[C@H](NC(=O)[C@@H](Cc2ccccc2F)NC(=O)OC(C)(C)C)CN(CC2CC2)c2ccccc21 (stereo in doubt; 22) [listing 1 of 2 here],–,32,–,–
CC(C)N1C(=O)[C@H](NC(=O)[C@@H](Cc2c(F)cccc2F)NC(=O)OC(C)(C)C)CN(CC2CC2)c2ccccc21,97,25,–,–
CC(C)(C)OC(=O)N[C@H](Cc1ccc(F)cc1)C(=O)N[C@@H]1CN(CC2CC2)c2ccccc2N(CC(F)(F)F)C1=O,219,–,–,–
CC(C)N1C(=O)[C@H](NC(=O)[C@@H](Cc2ccccc2F)NC(=O)OC(C)(C)C)CN(CC2CC2)c2ccccc21 (stereo in doubt; 14) [listing 1 of 2 here],–,–,–,IC50 ([2]; hek293): 102 nM
CC(C)N1C(=O)[C@H](NC(=O)[C@@H](Cc2ccccc2F)NC(=O)OC(C)(C)C)CN(CC2CC2)c2ccccc21 (stereo in doubt; 14) [listing 2 of 2 here],–,33,7,–
CC(C)(C)OC(=O)N[C@H](Cc1ccccc1OC(F)(F)F)C(=O)N[C@@H]1CN(CC2CC2)c2ccccc2N(CC(F)(F)F)C1=O,73,–,–,–
NC(=O)N1c2ccccc2C=Cc2ccccc21 [CARBAMAZEPINE],–,–,–,ED50 (Mus musculus): 3.4 mg/kg
CC(C)N1C(=O)[C@H](NC(=O)[C@@H](Cc2ccccc2C(F)(F)F)NC(=O)OC(C)(C)C)CN(CC2CC2)c2ccccc21,149,–,–,half-life [4]: 2.5 h; clearance [5]: 23 mL/min/kg; Cmax [6]: 150 nM; bioavailability [7]: 9%
CC(C)N1C(=O)[C@H](NC(=O)[C@@H](Cc2ccccc2F)NC(=O)OC(C)(C)C)CN(CC2CC2)c2ccccc21 (stereo in doubt; 22) [listing 2 of 2 here],102,–,–,–

# More lines, in order of falling IC50 [2], values ahead:
IC50 [2] [nM],SMILES,inhibition [1] [%],inhibition [3] [%],further results
409,CN1C(=O)[C@H](NC(=O)[C@@H](Cc2ccccc2F)NC(=O)OC(C)(C)C)CNc2ccccc21,25,0,–
196,CC(C)N1C(=O)[C@H](NC(=O)[C@@H](Cc2ccc(F)cc2)NC(=O)OC(C)(C)C)CN(CC2CC2)c2ccccc21,–,–,–
188,CN1C(=O)[C@H](NC(=O)[C@@H](Cc2ccccc2F)NC(=O)OC(C)(C)C)CN(CC2CCCCC2)c2ccccc21,43,17,–
142,CN1C[C@@H](NC(=O)[C@@H](Cc2ccccc2F)NC(=O)OC(C)(C)C)C(=O)N(C)c2ccccc21,7,0,–
142,CC(C)(C)OC(=O)N[C@H](Cc1cccc(F)c1)C(=O)N[C@@H]1CN(CC2CC2)c2ccccc2N(CC(F)(F)F)C1=O,17,–,–
101,CC(C)(C)OC(=O)N[C@H](Cc1ccccc1F)C(=O)N[C@@H]1CN(CC2CC2)c2ccccc2N(CC(F)(F)F)C1=O,20,7,–
96,CC(C)N1C(=O)[C@H](NC(=O)[C@@H](Cc2cccc(F)c2)NC(=O)OC(C)(C)C)CN(CC2CC2)c2ccccc21,17,–,–
81,CN1C(=O)[C@H](NC(=O)[C@@H](Cc2ccccc2F)NC(=O)OC(C)(C)C)CN(CC2CCC2)c2ccccc21,65,20,–
75,CC(C)N1C(=O)[C@H](NC(=O)[C@@H](Cc2ccccc2OC(F)(F)F)NC(=O)OC(C)(C)C)CN(CC2CC2)c2ccccc21,35,–,half-life [4]: 2.4 h; clearance [5]: 30 mL/min/kg; Cmax [6]: 40 nM; bioavailability [7]: 4%
49,CN1C(=O)[C@H](NC(=O)[C@@H](Cc2ccccc2F)NC(=O)OC(C)(C)C)CN(CC2CC2)c2ccccc21,–,–,–
47,CN1C(=O)[C@H](NC(=O)[C@@H](Cc2ccccc2F)NC(=O)OC(C)(C)C)CN(CC(F)(F)F)c2ccccc21,62,36,–
30,CC(C)(C)OC(=O)N[C@H](Cc1ccccc1)C(=O)N[C@@H]1CN(CC2CC2)c2ccccc2N(CC(F)(F)F)C1=O,–,–,inhibition [8]: < 10%; Activity (Mus musculus): Active; Kr [9]: > 5 µM; half-life [4]: 3.1 h; clearance [5]: 48 mL/min/kg; IC50 [10]: 1.54 nM; Ki [10]: 0.63 nM; Cmax [6]: 30 nM; bioavailability [7]: 5%
25,CN1C(=O)[C@H](NC(=O)[C@@H](Cc2ccccc2F)NC(=O)OC(C)(C)C)CN(Cc2ccccc2)c2ccccc21,84,14,–
